Data taken from ChEMBL document CHEMBL1153869, “Preparation and antimicrobial behaviour of quaternary ammonium thiol derivatives able to be grafted on metal surfaces” (2009).

Legend:
Staphylococcus aureus [1] = experiment: Antibacterial activity against Staphylococcus aureus ATCC 6538 after 24 hrs by serial dilution method; type: functional; conditions: ATCC 6538, 24 h
How it was run: (§1)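 Bacteria were grown overnight on a TSA slant, transferred into M9GY (pH 7.0) and incubated overnight at 30 °C. Third-generation, exponential-phase cells were adjusted to OD660 0.05 (about 5.10⁶–5.10⁷ cfu/mL). Initial solutions in methanol/water 1:1 were serially diluted automatically in microtitre plates. MIC was the lowest concentration with no turbidity after 24 h at 30 °C. Three independent experiments were run.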

Pseudomonas aeruginosa [2] = experiment: Antibacterial activity against Pseudomonas aeruginosa ATCC 9027 after 24 hrs by serial dilution method; type: functional; conditions: ATCC 9027, 24 h; how it was run: as §1
Staphylococcus aureus [3] = experiment: Antibacterial activity against Staphylococcus aureus ATCC 6538 after 5 days; type: functional; conditions: ATCC 6538, 120 h
How it was run: (§2)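 From bacterial MIC plates after 5 days of incubation, the three sub-dose wells showing no growth were streaked onto trypticase soy agar. MLC was the lowest concentration leaving no viable bacteria after subculture on antibiotic-free medium. Three independent experiments were run.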

Pseudomonas aeruginosa [4] = experiment: Antibacterial activity against Pseudomonas aeruginosa ATCC 9027 after 5 days; type: functional; conditions: ATCC 9027, 120 h; how it was run: as §2
Aspergillus niger [5] = experiment: Antifungal activity against Aspergillus niger ATCC 6275 after 7 days; type: functional; conditions: ATCC 6275, 168 h
How it was run: (§3)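 From fungal MIC plates after 7 days of incubation, the three sub-dose wells showing no growth were streaked onto Sabouraud dextrose agar. MLC was the lowest concentration leaving no viable fungi after subculture on drug-free medium. Three independent experiments were run.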

Candida albicans [6] = experiment: Antifungal activity against Candida albicans ATCC 10231 after 7 days; type: functional; conditions: ATCC 10231, 168 h; how it was run: as §3
Aspergillus niger [7] = experiment: Antifungal activity against Aspergillus niger ATCC 6275 after 72 hrs by serial dilution method; conditions: ATCC 6275, 72 h
Candida albicans [8] = experiment: Antifungal activity against Candida albicans ATCC 10231 after 72 hrs by serial dilution method; conditions: ATCC 10231, 72 h

Compound | MIC (Staphylococcus aureus [1]) | MIC (Pseudomonas aeruginosa [2]) | MIC (Aspergillus niger [7]) | MIC (Candida albicans [8]) | MLC (Staphylococcus aureus [3]) | MLC (Pseudomonas aeruginosa [4]) | MLC (Aspergillus niger [5]) | MLC (Candida albicans [6])
C[N+](C)(CCCCCCCCCCCS)Cc1ccccc1 | 682 µM | 1060 µM | 351 µM | 472 µM | 682 µM | > 1530 µM | 682 µM | > 896 µM
C[N+](C)(C)CCCCCCCCCCCS | 56.6 µM | 557 µM | 56.6 µM | 1120 µM | 56.6 µM | > 1120 µM | > 131 µM | > 1900 µM
CCCCCCCCCCCCCC[N+](C)(C)CCCCCCCCCCCS | 1310 µM | 1120 µM | 90 µM | 1520 µM | > 1520 µM | > 1520 µM | > 124 µM | > 1520 µM
C[N+](C)(CCCNC(=O)CCCCCCCCCCS)Cc1ccccc1 | 592 µM | 980 µM | 773 µM | > 1060 µM | 946 µM | > 1060 µM | > 946 µM | > 1060 µM
C[N+](C)(C)CCCNC(=O)CCCCCCCCCCS | 105 µM | 595 µM | 105 µM | > 1070 µM | > 395 µM | > 864 µM | > 395 µM | > 1070 µM
CCCCCCCCCCCCCC[N+](C)(C)CCCNC(=O)CCCCCCCCCCS | 188 µM | 442 µM | 56.3 µM | > 742 µM | 188 µM | 599 µM | > 74.2 µM | > 742 µM

Compounds with a lower MIC (Staphylococcus aureus [1]), results first:

MIC (Staphylococcus aureus [1]) | MIC (Pseudomonas aeruginosa [2]) | MIC (Aspergillus niger [7]) | MIC (Candida albicans [8]) | Compound | MLC (Staphylococcus aureus [3]) | MLC (Pseudomonas aeruginosa [4]) | MLC (Aspergillus niger [5]) | MLC (Candida albicans [6])
17.5 µM | 171 µM | 44.1 µM | > 677 µM | CCCCCCCCCC[N+](C)(C)CCCNC(=O)CCCCCCCCCCS | 32.5 µM | 250 µM | > 60.7 µM | > 677 µM
3.2 µM | 93 µM | 4.74 µM | 8.36 µM | CCCCCCCCCCCCCC[N+](C)(C)Cc1ccccc1 [MIRISTALKONIUM CHLORIDE] | – | – | – | –
18.7 µM | 184 µM | 47 µM | > 688 µM | CCCCCCCCCCCC[N+](C)(C)CCCNC(=O)CCCCCCCCCCS | 38.2 µM | 184 µM | > 61.7 µM | > 688 µM
11.6 µM | 309 µM | 31.6 µM | 31.6 µM | CCCCCCCCCC[N+](C)(C)CCCCCCCCCCCS | 48 µM | 309 µM | 48 µM | > 61.3 µM
34.7 µM | 326 µM | 67.2 µM | 39.5 µM | CCCCCCCCCCCC[N+](C)(C)CCCCCCCCCCCS | 73.3 µM | 326 µM | > 92.2 µM | > 63.4 µM
